# In the array DNA melting data of Ke et al. (doi:10.1101/2024.01.08.574731):
# Tests used:
# [1] = folding enthalpy; higher = less favourable; fluorescence melt of hairpins on a sequencing array, two-state fit; conditions: sodium 0.088 M
# How it was run: (§1)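 To match UV melts, fitted temperatures were raised by 9.35 °C. These fits were bootstrapped two-state models that gave melting temperature and folding enthalpy, combined by inverse variance over four replicates. The input was normalised Cy3 fluorescence of library hairpins with annealed Cy3 and quencher oligos on a sequenced MiSeq flow cell, imaged in 50 mM Na-HEPES pH 8.0, 25 mM NaCl in 2.5 °C steps up to 60 °C.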
# [2] = melting temperature; fluorescence melt of hairpins on a sequencing array, two-state fit, raised by 9.35 °C to match UV melts; conditions: sodium 0.088 M
# How it was run: as §1
Sequence,folding enthalpy [1],Tm [2]
GCGCCGCGAAAGCATCGC (((..((....))..))),-17 kcal/mol,51.2 °C
GTCTCAACGAAAGTTGAC (((..(((....)))))),-10.7 kcal/mol,30.5 °C
GCAGCCGGAAACGACCGC ((.(.((....)).).)),-20.9 kcal/mol,31.2 °C
GCAAGCCCGAAAGGGTGC (((..(((....)))))),-14.4 kcal/mol,47.2 °C
GATCGTTAGTACGATC ((((((....)))))),-47.3 kcal/mol,53.2 °C
GATCCGTTACGGATC ((((((...)))))),-34.6 kcal/mol,63.9 °C
GCCTCCGAAAGGATCGGC ((((((....)))..))),-24.2 kcal/mol,45.3 °C
AAACTGAAAAGTTT (((((....))))),-13.4 kcal/mol,33.6 °C
GATCGTGGGTACGATC ((((((....)))))),-37.6 kcal/mol,55.3 °C
GTCAACGAAAGTTTCGAC ((((((....)))..))),-14.3 kcal/mol,26.6 °C
CTTTCGAAAGAAAG (((((....))))),-19.3 kcal/mol,47.3 °C
GCGCTGCGAAAGCACAGC ((..(((....)))..)),-17.6 kcal/mol,49.9 °C
GCACTACGAAAGTACTGC (((.(((....))).))),-26.9 kcal/mol,37.6 °C
GACGCTGCGAAAGCAGTC (((..(((....)))))),-8.26 kcal/mol,37.2 °C
GATCGCCCGAGCGATC ((((((....)))))),-37.4 kcal/mol,67.5 °C
GTCGCAGGAAACCACGAC ((((..(....)..)))),-28 kcal/mol,35.4 °C
GATCGACACTTCGATC ((((((....)))))),-48.6 kcal/mol,53.4 °C
GATCGCTGCGGCGATC ((((((....)))))),-38.9 kcal/mol,68.9 °C
GGGCGTGGAAACGCGTCC ((.((.(....).)).)),-12.9 kcal/mol,50.7 °C
GACCGACGAAAGTCCGTC (((.(((....))).))),-23.9 kcal/mol,43.1 °C
GGCGCCTCGAAAGAGGCC (((..(((....)))))),-8.15 kcal/mol,50.5 °C
GGCGGCGCGAAAGCGGCC (((..(((....)))))),-9.35 kcal/mol,59.5 °C
GGTGAGGCGAAAGCCACC (((..(((....)))))),-16.1 kcal/mol,51.7 °C

Sequence,folding enthalpy [1],Tm [2]
GATCAGTGGTCTGATC ((((((....)))))),-35.7 kcal/mol,51.6 °C
GGCTGCGAAAGCATTGCC ((((((....)))..))),-19.5 kcal/mol,52.8 °C
CGCTGCGGAAACGCGCG (((.(((....)))))),-27.1 kcal/mol,60.8 °C
GCGGTGGGAAACCGTCGC (((..((....))..))),-14.3 kcal/mol,55.5 °C
GTCCTTCGAAAGAATGAC (((.(((....))).))),-30.3 kcal/mol,39.2 °C
GCTTTGCGAAAGCTAGGC ((.(.((....)).).)),-15.7 kcal/mol,44.7 °C
GCTGAACCGAAAGGTAGC (((..(((....)))))),-21.9 kcal/mol,42.1 °C
GTTGGCGAAAGCCGGAAC ((((((....)))..))),-7.97 kcal/mol,27.8 °C
GGCGTTGGAAACAACGTC (.(((((....))))).),-25.4 kcal/mol,57.8 °C
GATCATTCGATGATC ((((((...)))))),-35.8 kcal/mol,47.2 °C
GTTGCCACGAAAGTGAAC (((..(((....)))))),-11.8 kcal/mol,30.6 °C
GAATAGACGAAAGTCTTC (((..(((....)))))),-11.8 kcal/mol,26.1 °C
GATCCTATCGAGGATC ((((((....)))))),-27.1 kcal/mol,51.9 °C
GGTAAACGAAAGTTACC (((.(((....)))))),-25.6 kcal/mol,46 °C
GCGTACTGACGC ((((....)))),-21.9 kcal/mol,52.4 °C
GCTTTTCGAAAGAAAGC (((.(((....)))))),-25.1 kcal/mol,44.5 °C
GATCGTTGTCACGATC ((((((....)))))),-40.9 kcal/mol,54.9 °C
GTCAGTGGAAACATTGGC (.((.((....)).)).),-26.2 kcal/mol,30.6 °C
GGTCTCGAAAGAGAACC ((((((....))).))),-19 kcal/mol,50 °C
GTAGATACGAAAGTATAC (((..(((....)))))),-11.6 kcal/mol,25.4 °C
GCTTTCCCGAAAGGGAGC (((..(((....)))))),-10.2 kcal/mol,34.3 °C
GTATACGGAAACGTATAC (((((((....))))))),-44.8 kcal/mol,55.9 °C
GTTGGACGAAAGTCAAAC (((.(((....))).))),-26.9 kcal/mol,50.9 °C

Sequence,folding enthalpy [1],Tm [2]
GATCCGACCGCGGATC ((((((....)))))),-34.6 kcal/mol,56.8 °C
GTAATTGAAAAATTAC ((((((....)))))),-26.2 kcal/mol,40.3 °C
GAGCAGGGAAACCTACTC (((.(((....))).))),-22.1 kcal/mol,39.5 °C
GTTACCGAAAGGTGTAAC ((((((....)))..))),-14.9 kcal/mol,32.2 °C
CGATAACGGAAACGTTCG (((..(((....)))))),-16.1 kcal/mol,35.6 °C
GTTCAGGGAAACTTGAGC (.(((.(....).))).),-18.4 kcal/mol,30.2 °C
GCCATCCCGAAAGGGGGC (((..(((....)))))),-18.1 kcal/mol,51.8 °C
GCCTGGCGAAAGCTCGGC (((..((....))..))),-18.8 kcal/mol,55.9 °C
GCGATCGATCGC ((((....)))),-41.2 kcal/mol,56.5 °C
GATCCTCACCAGGATC ((((((....)))))),-38.6 kcal/mol,50.9 °C
GATCCAGTGCTGGATC ((((((....)))))),-47.8 kcal/mol,52.8 °C
GGCTTTGGAAACAAAGCC (((((((....))))))),-34.1 kcal/mol,68.3 °C
GATCCTGTCTAGGATC ((((((....)))))),-39.4 kcal/mol,56 °C
GAATTGGGAAACCGATTC ((((.((....)).)))),-36.4 kcal/mol,43.4 °C
GAGGCGGGAAACCACCCC (.((.((....)).)).),-13.6 kcal/mol,27.8 °C
GAAGGTGGAAACACTTTC (((.(((....))).))),-24.9 kcal/mol,38 °C
CGCACGGAAACGTCAGCG ((((((....)))..))),-26.4 kcal/mol,42.7 °C
GATCATCTCGATGATC ((((((....)))))),-50.6 kcal/mol,54.6 °C
GAAACACGAAAGTGCTTC (((.(((....))).))),-22.5 kcal/mol,43.8 °C
GCGTGGCGAAAGCCTTGC ((..(((....)))..)),-16.4 kcal/mol,48 °C
GATCGGGTCACCGATC ((((((....)))))),-36.4 kcal/mol,67.4 °C
GCTTTCGGAAACGAAAAC (.(((((....))))).),-22.4 kcal/mol,36.4 °C
GATCCAAAGCTGGATC ((((((....)))))),-36.3 kcal/mol,47.2 °C
